Measured values as given in ChEMBL document CHEMBL1772954, “Antifungal, cytotoxic and SAR studies of a series of N-alkyl, N-aryl and N-alkylphenyl-1,4-pyrrolediones and related compounds” (Bioorg Med Chem, 2011).
In brackets after ≈: the same amount, converted by molar mass.

Tests used:
Candida tropicalis = experiment: Antifungal activity against Candida tropicalis C 131 2000; type: functional
Outline: (§1)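 CLSI M27-A3 broth microdilution in RPMI-1640 buffered to pH 7.0 with MOPS. Inoculum 1-5 × 10^3 CFU/mL. Compound twofold dilutions from 250 to 0.24 µg/ml, final DMSO <1%. Incubated at 35 °C in a moist, dark chamber and read at 48 h. MIC is the lowest concentration giving total growth inhibition. For MFC, 5 µL from clear wells was plated in duplicate on SDA; MFC is the lowest concentration with no growth.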

SF-268 = experiment: Cytotoxicity against human SF268 cells assessed as cell growth after 2 days by sulforhodamine B assay; type: functional; settings: SF-268, 48 h
Outline: (§2)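 NCI cell lines were run by the Monks method: cells were plated with compounds from DMSO stocks and incubated 2 days at 37 °C in 5% CO2, in duplicate. Cells were fixed with cold TCA, stained with 0.4% SRB, and the bound dye was solubilized in 10 mM tris-base and read at 515 nm. The zero-day control was subtracted, and GI50 was taken from the curves.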

Cryptococcus neoformans = experiment: Antifungal activity against Cryptococcus neoformans ATCC 32264; type: functional; outline: as §1
MCF7 = experiment: Cytotoxicity against human MCF7 cells assessed as cell growth after 2 days by sulforhodamine B assay; type: functional; settings: MCF7, 48 h; outline: as §2
Aspergillus flavus = experiment: Antifungal activity against Aspergillus flavus ATCC 9170; type: functional
Outline: (§3)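 Broth microdilution per CLSI M38-A2 in RPMI-1640 with MOPS at pH 7.0. Inoculum 1-5 × 10^3 CFU/mL, with twofold compound dilutions spanning 250-0.24 µg/ml (final DMSO <1%). Plates incubated at 35 °C, moist and dark, and read when the control fungus had grown. MIC is total growth inhibition. MFC comes from subculturing clear wells in duplicate onto SDA.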

[1] = Cytotoxicity against human erythrocytes assessed as hemolysis by spectrometric analysis; type: cell-based, Erythrocyte
Outline: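 Human heparinized red blood cells were washed in PBS at pH 7.0 and suspended at 4% in sterile 5% glucose. Compounds from DMSO stocks were diluted in 5% glucose to final concentrations of 250 to 0.24 µg/ml and incubated with the cells at 37 °C. Released hemoglobin was read at 540 nm. HC50 is the concentration giving 50% lysis relative to the drug-free value.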

Nannizzia gypsea = experiment: Antifungal activity against Microsporum gypseum C 115 2000; type: functional
Outline: (§4)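 Dermatophytes tested by CLSI M38-A2 microdilution in MOPS-buffered RPMI-1640 at pH 7.0. Inoculum 1-5 × 10^3 CFU/mL; compounds 250 to 0.24 µg/ml in twofold steps, final DMSO <1%. Incubated at 28 °C in a moist, dark chamber and read according to control growth. MIC is the lowest concentration with complete inhibition. MFC is the lowest concentration with no growth after duplicate subculture on SDA.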

Saccharomyces cerevisiae = experiment: Antifungal activity against Saccharomyces cerevisiae ATCC 9763; type: functional; outline: as §1
Trichophyton rubrum = experiment: Antifungal activity against Trichophyton rubrum C 113 2000; type: functional; outline: as §4
NCI-H460 = experiment: Cytotoxicity against human H460 cells assessed as cell growth after 2 days by sulforhodamine B assay; type: functional; settings: NCI-H460, 48 h; outline: as §2
Aspergillus niger = experiment: Antifungal activity against Aspergillus niger ATCC 9029; type: functional; outline: as §3
[2] = system: Trichophyton mentagrophytes; experiment: Antifungal activity against Trichophyton mentagrophytes ATCC 9972; type: functional; outline: as §4
Candida albicans = experiment: Antifungal activity against Candida albicans ATCC 10213; type: functional; outline: as §1
Aspergillus fumigatus = experiment: Antifungal activity against Aspergillus fumigatus ATCC 26934; type: functional; outline: as §3

SMILES	MIC (Candida tropicalis)	GI50 (SF-268)	MFC (Cryptococcus neoformans)	MIC (Cryptococcus neoformans)	GI50 (MCF7)	MFC (Aspergillus flavus)	MIC (Aspergillus flavus)	HC50 [1]	MFC (Nannizzia gypsea)	MIC (Nannizzia gypsea)	MFC (Saccharomyces cerevisiae)	MIC (Saccharomyces cerevisiae)	MFC (Trichophyton rubrum)	MIC (Trichophyton rubrum)	GI50 (NCI-H460)	MFC (Aspergillus niger)	MIC (Aspergillus niger)	MFC [2]	MIC [2]	MIC (Candida albicans)	also measured
O=C1C=CC(=O)N1CCCc1ccccc1	3.9 µg/mL (≈ 18.1 µM)	5.8 µg/mL (≈ 26.9 µM)	31.2 µg/mL (≈ 145 µM)	15.6 µg/mL (≈ 72.6 µM)	5.2 µg/mL (≈ 24.2 µM)	62.5 µg/mL (≈ 290 µM)	31.2 µg/mL (≈ 145 µM)	> 250 µg/mL	1.95 µg/mL (≈ 9.06 µM)	0.97 µg/mL (≈ 4.51 µM)	1.95 µg/mL (≈ 9.06 µM)	0.97 µg/mL (≈ 4.51 µM)	1.95 µg/mL (≈ 9.06 µM)	1.95 µg/mL (≈ 9.06 µM)	> 10 µg/mL	15.6 µg/mL (≈ 72.6 µM)	15.6 µg/mL (≈ 72.6 µM)	7.81 µg/mL (≈ 36.3 µM)	3.9 µg/mL (≈ 18.1 µM)	3.9 µg/mL (≈ 18.1 µM)	MFC (Candida tropicalis): 15.6 µg/mL (≈ 72.6 µM); MFC (Aspergillus fumigatus): 31.2 µg/mL (≈ 145 µM); MIC (Aspergillus fumigatus): 15.6 µg/mL (≈ 72.6 µM)
COc1ccc(N2C(=O)C=CC2=O)cc1OC	15.6 µg/mL (≈ 67 µM)	> 10 µg/mL	15.6 µg/mL (≈ 67 µM)	7.81 µg/mL (≈ 33.5 µM)	> 10 µg/mL	125 µg/mL (≈ 536 µM)	62.5 µg/mL (≈ 268 µM)	> 250 µg/mL	7.81 µg/mL (≈ 33.5 µM)	3.9 µg/mL (≈ 16.7 µM)	15.6 µg/mL (≈ 67 µM)	7.81 µg/mL (≈ 33.5 µM)	7.81 µg/mL (≈ 33.5 µM)	3.9 µg/mL (≈ 16.7 µM)	> 10 µg/mL	125 µg/mL (≈ 536 µM)	62.5 µg/mL (≈ 268 µM)	7.81 µg/mL (≈ 33.5 µM)	3.9 µg/mL (≈ 16.7 µM)	31.2 µg/mL (≈ 134 µM)	MFC (Candida tropicalis): 15.6 µg/mL (≈ 67 µM); MFC (Candida albicans): 62.5 µg/mL (≈ 268 µM); MFC (Aspergillus fumigatus): 125 µg/mL (≈ 536 µM); MIC (Aspergillus fumigatus): 62.5 µg/mL (≈ 268 µM)
O=C1C=CC(=O)N1Cc1ccccc1	15.6 µg/mL (≈ 83.5 µM)	> 10 µg/mL	15.6 µg/mL (≈ 83.5 µM)	7.81 µg/mL (≈ 41.7 µM)	> 10 µg/mL	125 µg/mL (≈ 668 µM)	62.5 µg/mL (≈ 334 µM)	> 250 µg/mL	7.81 µg/mL (≈ 41.7 µM)	3.9 µg/mL (≈ 20.8 µM)	15.6 µg/mL (≈ 83.5 µM)	7.81 µg/mL (≈ 41.7 µM)	7.81 µg/mL (≈ 41.7 µM)	3.9 µg/mL (≈ 20.8 µM)	> 10 µg/mL	62.5 µg/mL (≈ 334 µM)	31.2 µg/mL (≈ 167 µM)	7.81 µg/mL (≈ 41.7 µM)	3.9 µg/mL (≈ 20.8 µM)	3.9 µg/mL (≈ 20.8 µM)	MFC (Candida albicans): 7.81 µg/mL (≈ 41.7 µM); MFC (Aspergillus fumigatus): 250 µg/mL (≈ 1340 µM); MIC (Aspergillus fumigatus): 125 µg/mL (≈ 668 µM)
CCCN1C(=O)C=CC1=O	62.5 µg/mL (≈ 449 µM)	> 10 µg/mL	15.6 µg/mL (≈ 112 µM)	7.81 µg/mL (≈ 56.1 µM)	> 10 µg/mL	15.6 µg/mL (≈ 112 µM)	15.6 µg/mL (≈ 112 µM)	> 250 µg/mL	7.81 µg/mL (≈ 56.1 µM)	3.9 µg/mL (≈ 28 µM)	31.2 µg/mL (≈ 225 µM)	15.6 µg/mL (≈ 112 µM)	7.81 µg/mL (≈ 56.1 µM)	3.9 µg/mL (≈ 28 µM)	> 10 µg/mL	15.6 µg/mL (≈ 112 µM)	15.6 µg/mL (≈ 112 µM)	7.81 µg/mL (≈ 56.1 µM)	7.81 µg/mL (≈ 56.1 µM)	62.5 µg/mL (≈ 449 µM)	MFC (Candida tropicalis): 125 µg/mL (≈ 898 µM); MFC (Candida albicans): 125 µg/mL (≈ 898 µM); MFC (Aspergillus fumigatus): 31.2 µg/mL (≈ 225 µM); MIC (Aspergillus fumigatus): 15.6 µg/mL (≈ 112 µM)
O=C1C=CC(=O)N1c1ccc2c(c1)OCO2	31.2 µg/mL (≈ 144 µM)	> 10 µg/mL	15.6 µg/mL (≈ 72 µM)	7.81 µg/mL (≈ 36 µM)	> 10 µg/mL	125 µg/mL (≈ 576 µM)	62.5 µg/mL (≈ 288 µM)	> 250 µg/mL	1.95 µg/mL (≈ 8.98 µM)	1.95 µg/mL (≈ 8.98 µM)	15.6 µg/mL (≈ 72 µM)	7.81 µg/mL (≈ 36 µM)	3.9 µg/mL (≈ 18 µM)	1.95 µg/mL (≈ 8.98 µM)	> 10 µg/mL	125 µg/mL (≈ 576 µM)	62.5 µg/mL (≈ 288 µM)	3.9 µg/mL (≈ 18 µM)	1.95 µg/mL (≈ 8.98 µM)	31.2 µg/mL (≈ 144 µM)	MFC (Candida tropicalis): 62.5 µg/mL (≈ 288 µM); MFC (Candida albicans): 62.5 µg/mL (≈ 288 µM); MFC (Aspergillus fumigatus): 125 µg/mL (≈ 576 µM); MIC (Aspergillus fumigatus): 62.5 µg/mL (≈ 288 µM)
O=C1C=CC(=O)N1CCc1ccccc1	15.6 µg/mL (≈ 77.7 µM)	4.1 µg/mL (≈ 20.4 µM)	15.6 µg/mL (≈ 77.7 µM)	7.81 µg/mL (≈ 38.8 µM)	3.6 µg/mL (≈ 17.9 µM)	31.2 µg/mL (≈ 155 µM)	31.2 µg/mL (≈ 155 µM)	> 250 µg/mL	7.81 µg/mL (≈ 38.8 µM)	3.9 µg/mL (≈ 19.4 µM)	7.81 µg/mL (≈ 38.8 µM)	3.9 µg/mL (≈ 19.4 µM)	3.9 µg/mL (≈ 19.4 µM)	1.95 µg/mL (≈ 9.69 µM)	4.7 µg/mL (≈ 23.4 µM)	15.6 µg/mL (≈ 77.7 µM)	15.6 µg/mL (≈ 77.7 µM)	15.6 µg/mL (≈ 77.7 µM)	7.81 µg/mL (≈ 38.8 µM)	3.9 µg/mL (≈ 19.4 µM)	MFC (Aspergillus fumigatus): 31.2 µg/mL (≈ 155 µM); MIC (Aspergillus fumigatus): 31.2 µg/mL (≈ 155 µM)
